In ChEMBL document CHEMBL1138143, “A new class of blockers of the voltage-gated potassium channel Kv1.3 via modification of the 4- or 7-position of khellinone” (J Med Chem, 2006) one finds EC50 data, which are given here for 57 compounds.

In test [1] the target is Potassium voltage-gated channel subfamily A member 3 (Mus musculus, UniProt P16390). As to the kind of experiment: Effect on blockade of mouse Kv1.3 channel expressed in L929 cells. The class given is functional, cell-based. In a few lines:
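Whole-cell patch clamp on L929 cells stably expressing mouse Kv1.3, holding potential -80 mV. Bath: Ringer (160 mM NaCl, 4.5 mM KCl, 2 mM CaCl2, 1 mM MgCl2, 10 mM HEPES, pH 7.4). Pipette: 134 mM KF, 2 mM MgCl2, 10 mM HEPES, 10 mM EGTA, pH 7.2. Current elicited by 500-ms pulses to 40 mV every 45 s. Series resistance compensation of 60-80% applied above 2 nA.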

Test [2] has as its target Potassium voltage-gated channel subfamily A member 5 (Homo sapiens, UniProt P22460). As to the kind of experiment: Effect on blockade of Kv1.5 channel. The format is functional. Put shortly: (§1)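 Whole-cell patch clamp with a holding potential of -80 mV on cell lines stably expressing Kv1.1, Kv1.2, Kv1.4 or Kv1.5. Recording followed previously described methods. EC50 came from a Hill equation fit to the reduction of area under the current curve.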

The target in test [3] is Potassium voltage-gated channel subfamily A member 4 (Homo sapiens, UniProt P22459). The experiment in a line: Effect on blockade of Kv1.4 channel. The class given is functional. Put shortly:
as §1

Test [4] concerns the target Potassium voltage-gated channel subfamily A member 2 (Homo sapiens, UniProt P16389). The experiment in a line: Effect on blockade of Kv1.2 channel. The format is functional. Put shortly:
as §1

For test [5], the target named is Potassium voltage-gated channel subfamily A member 1 (Homo sapiens, UniProt Q09470). The experiment in a line: Effect on blockade of Kv1.1 channel. The class given is functional. Put shortly:
as §1

Test [6] concerns the target Voltage-gated inwardly rectifying potassium channel KCNH2 (Homo sapiens, UniProt Q12809). The experiment in a line: Effect on blockade of Kv11.1 channel. The format is functional.
Test [7] concerns T-cell. The experiment in a line: Inhibition of anti-CD3 antibody stimulated human T cell proliferation. The format is functional, cell-based. Put shortly:
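Human PBMCs were isolated from healthy donors by density gradient and plated at 2 × 10^5 cells/well in RPMI 1640 with 10% FCS. Cells were preincubated with compound for 30 min, then stimulated with 5 ng/mL anti-CD3 for 48 h. [3H]-thymidine (1 µCi/well) was added for the last 6 h. Done in triplicate and normalized to maximal control incorporation.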

Potassium voltage-gated channel subfamily A member 2, sequence (P16389 whole entry): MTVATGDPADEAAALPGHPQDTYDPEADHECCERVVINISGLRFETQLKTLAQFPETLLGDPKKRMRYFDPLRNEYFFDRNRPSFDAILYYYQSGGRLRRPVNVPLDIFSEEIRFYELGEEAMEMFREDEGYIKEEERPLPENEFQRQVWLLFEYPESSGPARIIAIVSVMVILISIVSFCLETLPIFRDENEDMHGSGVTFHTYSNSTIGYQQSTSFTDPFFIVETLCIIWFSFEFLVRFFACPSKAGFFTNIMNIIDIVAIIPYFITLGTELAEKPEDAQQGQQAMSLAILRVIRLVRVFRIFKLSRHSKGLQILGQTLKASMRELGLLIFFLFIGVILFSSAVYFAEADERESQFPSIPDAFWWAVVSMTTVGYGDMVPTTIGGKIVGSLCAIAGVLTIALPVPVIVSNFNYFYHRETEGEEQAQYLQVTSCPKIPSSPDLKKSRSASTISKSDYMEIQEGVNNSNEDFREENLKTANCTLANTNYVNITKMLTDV
Potassium voltage-gated channel subfamily A member 5, sequence (P22460 whole entry): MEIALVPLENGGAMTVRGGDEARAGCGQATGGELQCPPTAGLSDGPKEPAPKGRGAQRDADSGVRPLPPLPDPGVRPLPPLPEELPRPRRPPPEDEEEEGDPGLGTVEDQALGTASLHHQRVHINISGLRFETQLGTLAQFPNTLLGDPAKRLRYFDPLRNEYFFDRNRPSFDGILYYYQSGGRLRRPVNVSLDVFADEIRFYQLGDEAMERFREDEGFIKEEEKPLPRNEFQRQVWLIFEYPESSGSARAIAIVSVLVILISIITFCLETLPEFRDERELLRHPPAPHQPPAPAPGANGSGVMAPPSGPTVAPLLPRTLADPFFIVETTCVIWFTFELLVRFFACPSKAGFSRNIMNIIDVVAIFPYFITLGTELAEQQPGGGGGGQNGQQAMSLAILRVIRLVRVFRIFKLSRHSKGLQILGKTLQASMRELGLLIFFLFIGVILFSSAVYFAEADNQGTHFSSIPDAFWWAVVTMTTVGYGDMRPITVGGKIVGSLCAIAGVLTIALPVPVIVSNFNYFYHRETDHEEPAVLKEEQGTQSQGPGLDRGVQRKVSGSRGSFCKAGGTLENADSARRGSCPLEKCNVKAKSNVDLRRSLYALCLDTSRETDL
Potassium voltage-gated channel subfamily A member 4, sequence (P22459 whole entry): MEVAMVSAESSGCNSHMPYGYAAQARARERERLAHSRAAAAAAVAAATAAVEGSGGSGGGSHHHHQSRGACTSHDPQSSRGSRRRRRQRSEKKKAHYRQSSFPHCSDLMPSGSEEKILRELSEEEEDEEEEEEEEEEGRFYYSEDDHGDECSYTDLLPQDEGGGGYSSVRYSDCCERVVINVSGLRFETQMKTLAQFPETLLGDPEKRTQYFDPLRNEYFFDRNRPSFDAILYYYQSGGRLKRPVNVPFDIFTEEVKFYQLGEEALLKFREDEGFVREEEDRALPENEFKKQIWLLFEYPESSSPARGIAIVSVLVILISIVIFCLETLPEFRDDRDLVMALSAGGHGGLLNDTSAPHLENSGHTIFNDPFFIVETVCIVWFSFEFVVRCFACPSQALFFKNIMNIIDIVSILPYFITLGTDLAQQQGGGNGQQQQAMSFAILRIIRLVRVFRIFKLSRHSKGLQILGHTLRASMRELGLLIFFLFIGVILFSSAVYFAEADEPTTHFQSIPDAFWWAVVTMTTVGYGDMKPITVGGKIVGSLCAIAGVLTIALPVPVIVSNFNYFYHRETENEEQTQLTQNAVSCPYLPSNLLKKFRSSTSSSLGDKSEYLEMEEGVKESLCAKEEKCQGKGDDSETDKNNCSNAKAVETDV
Potassium voltage-gated channel subfamily A member 1, sequence (Q09470 whole entry): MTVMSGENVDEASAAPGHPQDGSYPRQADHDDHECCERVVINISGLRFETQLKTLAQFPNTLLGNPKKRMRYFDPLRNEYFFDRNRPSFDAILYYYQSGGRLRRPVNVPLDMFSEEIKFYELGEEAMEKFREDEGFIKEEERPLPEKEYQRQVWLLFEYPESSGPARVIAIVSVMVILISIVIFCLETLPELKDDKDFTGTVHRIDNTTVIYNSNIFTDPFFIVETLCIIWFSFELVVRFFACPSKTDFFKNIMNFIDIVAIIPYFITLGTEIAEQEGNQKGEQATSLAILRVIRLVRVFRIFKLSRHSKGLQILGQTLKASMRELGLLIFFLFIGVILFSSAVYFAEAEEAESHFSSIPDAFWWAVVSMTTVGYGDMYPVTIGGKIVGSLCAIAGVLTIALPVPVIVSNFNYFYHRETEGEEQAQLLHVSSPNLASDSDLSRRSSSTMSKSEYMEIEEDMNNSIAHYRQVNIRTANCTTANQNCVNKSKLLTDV
Potassium voltage-gated channel subfamily A member 3, sequence (P16390 whole entry): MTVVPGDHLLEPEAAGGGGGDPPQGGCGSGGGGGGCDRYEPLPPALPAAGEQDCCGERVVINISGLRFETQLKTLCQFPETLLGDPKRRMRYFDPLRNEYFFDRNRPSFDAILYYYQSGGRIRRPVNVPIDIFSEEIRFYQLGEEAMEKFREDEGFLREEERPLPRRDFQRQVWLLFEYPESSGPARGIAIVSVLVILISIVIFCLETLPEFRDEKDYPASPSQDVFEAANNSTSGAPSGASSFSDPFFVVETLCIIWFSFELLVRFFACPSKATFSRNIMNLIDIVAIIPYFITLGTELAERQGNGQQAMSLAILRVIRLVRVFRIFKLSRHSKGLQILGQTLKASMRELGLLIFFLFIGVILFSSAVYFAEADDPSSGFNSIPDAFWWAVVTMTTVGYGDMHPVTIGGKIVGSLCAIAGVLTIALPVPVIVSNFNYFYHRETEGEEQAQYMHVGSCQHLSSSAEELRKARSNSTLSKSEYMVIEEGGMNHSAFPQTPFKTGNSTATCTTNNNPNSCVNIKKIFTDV
Voltage-gated inwardly rectifying potassium channel KCNH2, sequence (Q12809 whole entry): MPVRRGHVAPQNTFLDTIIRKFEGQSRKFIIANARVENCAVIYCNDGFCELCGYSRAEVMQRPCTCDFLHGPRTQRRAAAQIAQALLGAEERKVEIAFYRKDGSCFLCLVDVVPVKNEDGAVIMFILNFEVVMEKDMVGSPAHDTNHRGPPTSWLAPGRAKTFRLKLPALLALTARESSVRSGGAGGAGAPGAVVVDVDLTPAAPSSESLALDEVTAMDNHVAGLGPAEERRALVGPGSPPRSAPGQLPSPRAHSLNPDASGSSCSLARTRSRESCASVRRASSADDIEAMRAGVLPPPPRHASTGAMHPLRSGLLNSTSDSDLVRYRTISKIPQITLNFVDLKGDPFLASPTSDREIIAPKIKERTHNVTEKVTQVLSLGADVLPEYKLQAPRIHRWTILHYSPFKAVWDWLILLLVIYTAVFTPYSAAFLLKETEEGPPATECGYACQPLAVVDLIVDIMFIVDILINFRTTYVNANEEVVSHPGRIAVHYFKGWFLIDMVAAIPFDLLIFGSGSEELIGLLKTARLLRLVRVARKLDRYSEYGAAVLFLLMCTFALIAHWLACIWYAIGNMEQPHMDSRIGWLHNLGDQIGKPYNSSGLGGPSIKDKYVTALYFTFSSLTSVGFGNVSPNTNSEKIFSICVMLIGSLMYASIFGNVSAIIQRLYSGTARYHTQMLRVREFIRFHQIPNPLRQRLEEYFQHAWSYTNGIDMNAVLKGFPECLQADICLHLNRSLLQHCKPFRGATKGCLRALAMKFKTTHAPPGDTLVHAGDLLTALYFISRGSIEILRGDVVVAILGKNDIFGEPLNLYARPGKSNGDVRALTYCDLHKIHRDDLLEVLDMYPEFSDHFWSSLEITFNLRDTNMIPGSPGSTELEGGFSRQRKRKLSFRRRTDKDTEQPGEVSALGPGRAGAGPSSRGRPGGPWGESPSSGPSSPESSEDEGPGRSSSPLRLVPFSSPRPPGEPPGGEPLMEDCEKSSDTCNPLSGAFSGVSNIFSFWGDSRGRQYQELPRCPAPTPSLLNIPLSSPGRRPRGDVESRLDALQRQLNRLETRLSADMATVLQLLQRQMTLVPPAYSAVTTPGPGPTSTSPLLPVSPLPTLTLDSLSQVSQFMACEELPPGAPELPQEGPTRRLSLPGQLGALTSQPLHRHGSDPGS

A word on the EC50: it is the concentration needed to bring the measured effect to its halfway point. A low value points to an effect from little substance. The compound `COc1c(C(C)=O)c(O)c(OCc2ccc(C(C)(C)C)cc2)c2occc12` showed an EC50 in test [1] of 5800 nM.
The same measure, in the same setting: then `CCOc1c(C(C)=O)c(OCCCCCCOc2c(C(C)=O)c(OCC)c3ccoc3c2OC)c(OC)c2occc12`, with 800 nM.
On the same count and under the same terms, in the case of `COc1c(O)c(C(C)=O)c(OCc2ccc(C(=O)c3ccccc3)cc2)c2ccoc12` it was 500 nM; in that of `COc1c(C(C)=O)c(O)c(OCc2ccc(-c3ccccc3)cc2)c2occc12`, 1200 nM; in that of `CCCOc1c(O)c(C(C)=O)c(OC)c2ccoc12`, 8000 nM.
On the same count and under the same terms, in the case of `COc1c(O)c(C(C)=O)c(OCc2cccc(Cl)c2)c2ccoc12` it was 1400 nM.
Take `COc1c(C(C)=O)c(O)c(OCc2ccc(F)cc2)c2occc12`: the EC50 in test [1] is 700 nM.
Still for that read-out and setting: then `CCOc1c(O)c(C(C)=O)c(OC)c2ccoc12`, with 10000 nM; and `COc1c(C(C)=O)c(O)c(OCc2ccc(Cl)cc2)c2occc12`, with 420 nM; and `COc1c(O)c(C(C)=O)c(OCc2cccc(C(=O)O)c2)c2ccoc12`, with greater than 10000 nM.
On the same count and under the same terms, then `COc1c(O)c(C(C)=O)c(OCc2cccc([N+](=O)[O-])c2)c2ccoc12`, with 1400 nM; and `COc1c(C(C)=O)c(O)c(OCc2cccc(OC(F)(F)F)c2)c2occc12`, with 450 nM; and `COc1c(O)c(C(C)=O)c(OCc2cccc(C)c2)c2ccoc12`, with 1000 nM.
On the same count and under the same terms, in the case of `COc1c(O)c(C(C)=O)c(OCc2cccc3ccccc23)c2ccoc12` it was 8000 nM; in that of `COc1c(C(C)=O)c(O)c(OCc2ccc(C(=O)c3ccccc3)cc2)c2occc12`, 500 nM; in that of `COc1c(C(C)=O)c(O)c(OCc2ccc(OC(F)(F)F)cc2)c2occc12`, 600 nM.
On to `COc1c(C(C)=O)c(O)c(OCc2cccc([N+](=O)[O-])c2)c2occc12`, for which the midpoint of the response in test [1], the EC50, lay at 600 nM.
On the same count and under the same terms, then `COc1c(O)c(C(C)=O)c(OCc2ccccc2)c2ccoc12`, with 2500 nM.
On the same count and under the same terms, in the case of `COc1c(C(C)=O)c(O)c(OCc2cccc(Cl)c2)c2occc12` it was 600 nM.
With `CC(=O)c1c(O)c(OCc2ccccc2)c2occc2c1OCc1ccccc1`, the EC50 in test [2] was 5000 nM; in test [3], greater than 20000 nM; in test [4] it was 10000 nM; in test [5] it was 7000 nM; in test [1] it was 1200 nM.
For the compound `CCCCCOc1c(C(C)=O)c(O)c(OC)c2occc12`, the midpoint of the response in test [1], the EC50, lay at 4000 nM. In other words, the single-digit micromolar range.
Still for that read-out and setting: in the case of `COc1c(C(C)=O)c(O)c(OCc2cccc(F)c2)c2occc12` it was 750 nM; in that of `COc1cccc(COc2c(C(C)=O)c(O)c(OC)c3occc23)c1`, 680 nM.
In turn, `COc1c(O)c(C(C)=O)c(OCc2ccc3ccccc3c2)c2ccoc12` yielded an EC50 in test [1] of 5000 nM.
On the same count and under the same terms, then `COc1c(O)c(C(C)=O)c(OCc2ccccc2F)c2ccoc12`, with 1700 nM; and `CCOc1c(C(=O)/C=C/c2cccc(O)c2)c(O)c(OC)c2occc12`, with 2500 nM; and `COc1c(C(C)=O)c(O)c(OCc2ccccc2C)c2occc12`, with 1900 nM.
On the same count and under the same terms, then `COc1c(O)c(C(C)=O)c(OCc2ccc(-c3ccccc3)cc2)c2ccoc12`, with 900 nM; and `COc1c(C(C)=O)c(O)c(OCc2ccc(OCc3ccccc3)cc2)c2occc12`, with 6300 nM; and `COc1c(O)c(C(C)=O)c(OCc2ccc(C(C)C)cc2)c2ccoc12`, with 700 nM.
Consider `COc1c(O)c(C(C)=O)c(OCc2ccccc2C)c2ccoc12`, for which a half-maximal effect in test [1] (EC50) was put at 2000 nM.
As for `COc1c(O)c(C(C)=O)c(OCc2ccc(Br)cc2)c2ccoc12`, the concentration for a half-maximal effect (EC50) in test [1] came out at 500 nM.
Compound `CCOc1c(C(C)=O)c(O)c(OCC)c2occc12` displayed an EC50 in test [1] of 6000 nM.
Still for that read-out and setting: in the case of `COc1c(C(C)=O)c(O)c(OCc2ccc(C(F)(F)F)cc2)c2occc12` it was 420 nM; in that of `COc1c(O)c(C(C)=O)c(OCc2ccccc2Cl)c2ccoc12`, 1200 nM.
`COc1c(O)c(C(C)=O)c(OCc2ccccc2-c2ccccc2)c2ccoc12` had an EC50 in test [1] of 2000 nM. This EC50 lies about 1.7-fold higher than the previous one.
Still for that read-out and setting: in the case of `COc1c(C(C)=O)c(O)c(OCc2ccccc2-c2ccccc2)c2occc12` it was 1100 nM; in that of `COc1c(C(C)=O)c(O)c(OCc2ccccc2F)c2occc12`, 2500 nM; in that of `COc1c(O)c(C(C)=O)c(OCc2ccc(C(C)(C)C)cc2)c2ccoc12`, 1500 nM.
On the same count and under the same terms, in the case of `CCOc1c(C(C)=O)c(O)c(OC)c2occc12` it was 7000 nM.
Still for that read-out and setting: then `COc1c(O)c(C(C)=O)c(OCc2ccc(C(F)(F)F)cc2)c2ccoc12`, with 510 nM.
As for `COc1c(C(C)=O)c(O)c(OCc2ccccc2)c2occc12`, the midpoint of the response in test [1], the EC50, lay at 1200 nM.
`COc1c(O)c(C(C)=O)c(OCc2ccc(OCc3ccccc3)cc2)c2ccoc12`: the EC50 in test [1] stood at 8800 nM.
As to `COc1c(O)c(C(C)=O)c(OCc2ccc(Cl)cc2)c2ccoc12`, the EC50 is 5000 nM in test [6]; 700 nM in test [2]; 4800 nM in test [3]; 2500 nM in test [4]; 2500 nM in test [7]; 1700 nM in test [5]. In test [1], the midpoint of the response, the EC50, lay at 480 nM.
In test [1], `COc1c(O)c(C(C)=O)c(OCc2ccc(OC(F)(F)F)cc2)c2ccoc12` had a concentration for a half-maximal effect (EC50) of 1800 nM.
Still for that read-out and setting: in the case of `COc1c(C(C)=O)c(O)c(OCc2ccc3ccccc3c2)c2occc12` it was 5000 nM.
The same measure, in the same setting: in the case of `CCCCCOc1c(O)c(C(C)=O)c(OC)c2ccoc12` it was 3000 nM; in that of `COc1c(C(C)=O)c(O)c(OCc2cccc(C)c2)c2occc12`, 1200 nM.
In test [1], `COc1c(O)c(C(C)=O)c(OCc2cccc(F)c2)c2ccoc12` displayed an EC50 of 1200 nM. That is a single-digit micromolar value.
On to `COc1ccc(COc2c(C(C)=O)c(O)c(OC)c3occc23)cc1`, for which a half-maximal effect in test [1] (EC50) was put at 1500 nM.
On the same count and under the same terms, in the case of `CCCOc1c(C(C)=O)c(O)c(OC)c2occc12` it was 5000 nM.
Turning to `COc1c(C(C)=O)c(O)c(OCc2ccc(Br)cc2)c2occc12`, the EC50 worked out at 900 nM in test [2]; 4300 nM in test [3]; 1400 nM in test [4]; 2500 nM in test [7]; 1200 nM in test [5]; 400 nM in test [1].
In the case of `COc1c(C(C)=O)c(O)c(OCc2ccccc2Cl)c2occc12`, in test [1], the 50% effective concentration (EC50) amounted to 700 nM.
Regarding `COc1c(C(C)=O)c(O)c(OCc2ccc(C(C)C)cc2)c2occc12`, the concentration giving a half-maximal response (EC50) in test [1] was found to be 1000 nM.
Same read-out and setting: in the case of `COc1c(O)c(C(C)=O)c(OCc2ccc(F)cc2)c2ccoc12` it was 1000 nM; in that of `COc1c(O)c(C(C)=O)c(OCc2cccc(OC(F)(F)F)c2)c2ccoc12`, 550 nM; in that of `COc1c(C(C)=O)c(O)c(OC)c2occc12`, 45000 nM.
